Bioassay records deposited in PubChem by several laboratories.
STAT1 blocker = reduces IFN-gamma driven STAT1 reporter signal; NIH 3T3 STAT1-luciferase reporter, luminescence; inhibition, % at 5.5 µM; hit rate 0.35% among 200,000; AID 920;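 active means inhibition above a set limit, the mean inhibition across all tested compounds plus 3 SD, cut at about 34% in these data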;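 further: 0% = IFN-gamma with DMSO and 100% = IFN-gamma with 300 µM nifuroxazide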
PERK inh = blocks human PERK kinase; Q9NZJ5; inhibition, % at 5.6 µM; hit rate 0.17% among 220,000; CHO PERK-DD fusion, SEAP luminescence translation reporter;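 active means inhibition above the mean inhibition of all tested compounds plus 3 SD, set separately per screening campaign, cut at about 2.9% in these data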;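 further: PERK kinase domain activated by AP20187 dimerizer at 100 nM; 0% = DMSO with dimerizer and 100% = rapamycin at 8.4 µM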
Target sequence (Q9NZJ5 whole entry, looked up, the tested form may be a part): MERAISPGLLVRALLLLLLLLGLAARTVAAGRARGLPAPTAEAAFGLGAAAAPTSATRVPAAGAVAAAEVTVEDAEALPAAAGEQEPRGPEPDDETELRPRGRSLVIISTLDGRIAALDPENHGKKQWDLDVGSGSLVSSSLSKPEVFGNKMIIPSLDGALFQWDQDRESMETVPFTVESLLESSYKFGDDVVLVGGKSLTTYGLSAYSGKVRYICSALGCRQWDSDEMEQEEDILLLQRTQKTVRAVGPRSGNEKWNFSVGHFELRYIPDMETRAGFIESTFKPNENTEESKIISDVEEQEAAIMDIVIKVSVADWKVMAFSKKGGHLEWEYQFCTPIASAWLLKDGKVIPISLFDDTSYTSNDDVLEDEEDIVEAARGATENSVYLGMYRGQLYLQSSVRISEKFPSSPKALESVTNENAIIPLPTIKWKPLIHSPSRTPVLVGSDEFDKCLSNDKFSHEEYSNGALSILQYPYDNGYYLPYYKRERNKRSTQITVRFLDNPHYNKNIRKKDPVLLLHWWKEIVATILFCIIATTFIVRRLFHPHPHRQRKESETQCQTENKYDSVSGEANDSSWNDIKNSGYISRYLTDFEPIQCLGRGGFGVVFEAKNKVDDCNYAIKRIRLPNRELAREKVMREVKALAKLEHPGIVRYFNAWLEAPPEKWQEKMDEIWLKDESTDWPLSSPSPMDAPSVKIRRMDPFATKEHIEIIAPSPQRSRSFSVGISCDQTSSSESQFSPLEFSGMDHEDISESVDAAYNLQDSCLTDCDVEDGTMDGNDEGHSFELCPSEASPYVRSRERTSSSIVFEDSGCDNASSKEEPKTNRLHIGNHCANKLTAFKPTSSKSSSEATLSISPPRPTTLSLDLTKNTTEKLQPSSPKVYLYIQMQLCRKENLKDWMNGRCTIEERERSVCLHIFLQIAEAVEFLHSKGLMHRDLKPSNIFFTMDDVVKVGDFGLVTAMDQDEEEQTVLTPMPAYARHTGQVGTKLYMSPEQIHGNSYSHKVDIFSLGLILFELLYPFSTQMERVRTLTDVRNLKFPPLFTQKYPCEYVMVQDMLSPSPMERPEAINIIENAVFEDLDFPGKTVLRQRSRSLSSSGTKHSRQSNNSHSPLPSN
STAT3 blocker = inhibitors of IL-6 induced STAT3 signaling. hit rate 0.89% among 190,000. AID 862. U3A cells, IL-6 STAT3-luciferase reporter, luminescence; host cell line lacks STAT1. inhibition, % at 5.5 µM;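 active means inhibition above the mean inhibition across all screened compounds plus 3 SD, cut at about 44% in these data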;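 further: 0% = DMSO only wells and 100% = 100 µM nifuroxazide control wells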
Platelet DG rel = modulates dense granule release in human platelets. inhibition, %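 (compounds screened at 7.5 µM in platelet-rich plasma)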. hit rate 0.22% among 300,000. human platelet-rich plasma, SFLLRN dense granule ATP release, luminescence;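 active means mean replicate score, as percent of positive control, at or above 50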
STAT3 activator = activators of IL-6 induced STAT3 signaling | hit rate 0.91% among 190,000 | AID 871 | U3A cells, IL-6 STAT3-luciferase reporter, luminescence; 100% = signal with IL-6 EC80 alone | activation (% of control), % at 5.6 µM;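 active means activation above the screen-wide mean of compound activation plus 3 SD, cut at about 130% in these data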;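 further: 0% = background luminescence of wells with medium and substrate only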
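system = STAT3-luciferase reporter U3A cells | reagent = IL-6 stimulus at 33 ng/mL final | timing = 1 h compound pre-exposure, 6 h IL-6 stimulation, 37 °C | measured by = luminescence | evaluation = % activation versus median of IL-6-stimulated wells | control set = IL-6-only wells as 100% reference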
* = called active by the depositor; . = no result given. Hits are enriched below; roughly 1.4% of the tested compounds scored in any of these assays.

SMILES	STAT1 blocker	PERK inh	STAT3 blocker	Platelet DG rel	STAT3 activator
Cc1nn(-c2nc3ccccc3s2)c(N)c1Sc1ccc(F)cc1	-42	1	-59	7	158*
Cn1c(=O)n(C)c2cc(/C=N/NC(=O)c3ccc(Cl)cc3)ccc21	.	-1	.	-2	.
Cc1nn(C)c(C)c1CNC(=O)c1cnn2c1NC(c1ccccc1)CC2C(F)(F)F (stereo not drawn)	5	-1	7	-9	98
COc1ccc(CCNC(=O)CSc2nnc3ccc(-c4cccnc4)nn23)cc1	4	0	13	-4	98
CCCCc1ncc(CN2CCC(n3nccc3NC(=O)c3ccccc3Cl)CC2)[nH]1	.	.	.	-13	.
Cn1c(=O)[nH]c(=O)c2c1nc(N1CCCCCC1)n2CC(N)=O	-3	1	4	70*	98
COc1cc2c(cc1OC)-c1cc(Nc3ccc(F)cc3)nc(=O)n1CC2	.	.	.	95*	.
CC(=O)Oc1ccc2c(=O)c(-c3nc4ccccc4s3)coc2c1	-9	0	39	61*	72
O=C(CSc1ccsc1[N+](=O)[O-])NCc1ccccc1	-13	0	-39	5	135*
Cc1ccc2nc(NC(=O)c3ccco3)sc2c1	59*	0	94*	22	22
Cc1nonc1C(=O)N/N=C/c1cccc(O)c1	-31	0	-12	57*	110
Nc1cccc(-c2nc3ccc(N)cc3s2)c1	-26	0	-4	76*	106
CC(C)C(C)NC(=O)COC(=O)c1cccc(C(=O)OCC(=O)NC(C)C(C)C)n1 (stereo not drawn)	20	0	5	2	97
Cc1ccc(/C=C/S(=O)(=O)NCC(=O)OCC(=O)N2CC(=O)Nc3ccccc32)cc1	.	2	.	1	.
Cc1nn(-c2ccccc2)c(Cl)c1/C=N/Nc1ccc(Cl)c(C(=O)O)c1	42*	1	44*	9	63
CCn1nc(C)c(CN2CCc3c([nH]c4ccccc34)C2c2ccc(F)c(OC)c2)c1C (stereo not drawn)	0	1	0	0	106
CC1(C)CCCC(C)(C)N1CC(O)COCCOc1ccc(Br)cc1 (stereo not drawn)	-2	0	0	-17	102
CC(=O)Nc1c(Br)cc(N2C(=O)CCC2=O)cc1Br	1	3.1*	-6	10	107
COCCn1c(/C=C/c2ccccc2)nc2ccccc21	-54	0	18	11	88
Cc1cc2nc(-c3ccc[nH]c3=O)[nH]c2cc1C	.	.	.	52*	.
CC(C)Oc1ccc(CNC(=O)c2ccc3c(c2)N(C)CCS3)cc1	.	.	.	57*	.
O=[n+]1c2c(n([O-])c3c1CCCC3)CCCCC2	2	1	7	4	98
NS(=O)(=O)c1ccc(N/C=C\C(=O)c2ccc(F)cc2)cc1	-61	0	7	26	99
COc1ccc(N(Cc2ccccc2)C(=O)CSc2nnc(Cn3nnc4ccccc43)o2)cc1	6	-1	8	0	95
CC(C)Oc1ccc(CCC(=O)NNC(=O)c2ccccc2C(=O)O)cc1	.	.	.	-1	.
SMILES	STAT1 blocker	PERK inh	STAT3 blocker	Platelet DG rel	STAT3 activator
Cc1ccc2[nH]c(C)c(CCNC(=O)C3CCCCC3C(=O)OCC(F)(F)F)c2c1 (stereo not drawn)	6	0	-3	3	101
Cc1ccc(NC(=O)c2sccc2C)nc1	.	.	.	52*	.
CCOc1ccc(C(C)NC(=O)c2cc(=O)[nH]c3ccccc23)cc1OCC (stereo not drawn)	.	.	.	1	.
Cc1ccc(N=Nc2c(O)c3ccccc3[nH]c2=O)c(S(=O)(=O)N(C)C)c1	.	3.3*	.	.	.
CCc1cc2c3c(c(=O)oc2cc1OCC(=O)OC)CCCC3	.	.	.	0	.
CCOc1ccc(OCc2cccc(C(=O)N3CCCCCC3)c2)cc1	71*	0	80*	-3	33
COc1cccc(CNC(=O)CCCN2C(=O)C(c3ccccc3)Oc3cccnc32)c1OC (stereo not drawn)	.	.	.	-9	.
Nc1nc2c(F)c(F)c(F)cc2s1	-6	0	12	-4	95
O=C(/C=C\Nc1ccccn1)c1ccc(Cl)cc1	56*	1	100*	.	21
CCOc1ccccc1OCc1nn2c(COc3ccccc3)nnc2s1	7	0	-15	4	113
CCOC(=O)Cc1cc(=O)[nH]c(/N=C(\N)Nc2ccc(C)c(C)c2)n1	14	1	12	13	92
O=C(N/N=C/c1ccccc1)c1ccco1	.	1	.	0	.
Cc1ccc(N2CC(C(=O)Nc3cc(C)on3)CC2=O)cc1 (stereo not drawn)	6	2.9*	-1	6	111
O=C(Nc1ccccc1C(=O)N/N=C/c1ccc(O)cc1)c1ccccc1	.	0	.	124*	.
CCOC(=O)c1ccccc1NC(=O)COC(=O)C(CCSC)NC(=O)COc1ccccc1 (stereo not drawn)	.	.	.	11	.
CC(=O)C(C(C)=O)C1(O)C(=O)c2ccccc2C1=O	4	3.0*	-15	8	114
COCc1cc(C)nc(SCC[N+](C)(C)CC(=O)c2ccc(Br)cc2)c1C#N	-11	1	2	51*	100
CCN1CCCC1CN(Cc1cc2ccc(C)cc2[nH]c1=O)C(=S)Nc1cccc(OC)c1 (stereo not drawn)	-8	-1	-8	-1	109
Cc1[nH]c(=S)[nH]c(=O)c1CCOc1ccccc1	-3	3.1*	11	3	94
CC(=O)Nc1ccc(C(=O)N(C)c2ccccc2)cc1	2	0	4	77*	102
CCN(CC)CCN1C(=O)C(=O)/C(=C(/O)c2c(C)[nH]c(C(=O)OC)c2C)C1c1cccnc1 (stereo not drawn)	3	1	1	.	103
NC(=O)c1ccc(NC(=O)c2ccc(CN3CCOCC3)cc2)cc1	-3	1	-4	2	103
COc1ccc(C(=O)Nc2ccc(C)cn2)c(OC)c1	82*	0	105*	25	13
CCSc1cc(N2CCCC2)nc(-c2ccccc2Cl)n1	4	1	15	-7	89
COc1cc(OC)cc(C(=O)N2CC(=O)Nc3ccccc32)c1	.	.	.	2	.
SMILES	STAT1 blocker	PERK inh	STAT3 blocker	Platelet DG rel	STAT3 activator
CCOc1ccc(-n2c(SCC(N)=O)nc3c([nH]c4ccccc43)c2=O)cc1	6	0	-37	-2	134*
Cc1ccc2nc(-c3ccccc3)cn2c1	84*	-1	103*	73*	11
O=C(COc1cccc([N+](=O)[O-])c1)NN1C(=O)c2ccccc2C1=O	.	.	.	2	.
C=CCSc1nc2ccccc2c(=O)[nH]1	-5	3.0*	16	-16	94
Cc1cc(=O)oc2ccc(OCC(=O)N3CCC(C)CC3)cc12	1	0	-35	8	135*
N#CC(C#N)=C(Nc1ccc(F)cc1)SCc1cccc(F)c1	49*	0	59*	26	52
CCOC(=O)c1cnn(-c2ncnc3c2cnn3Cc2ccccc2)c1N	3	0	18	3	87
Clc1ccc(CSc2nc3ccncc3[nH]2)cc1	52*	1	81*	17	37
N#C/C(=C(/O)CCl)c1nc2ccccc2[nH]1	18	1	-41	8	134*
Cn1c(O)c(C(C#N)=C2N=c3ccccc3=N2)c2ccccc21	14	0	-34	3	135*
